Data set [1] concerns LN-229. The data set is described as follows: Cytotoxicity against human LN229 cells assessed as cell viability at 1 ug/ml incubated for 72 hrs by Guava ViaCount reagent based flow cytometry. In kind it is functional. The settings on record: LN-229, 72 h, read-out: Activity. Summed up:
(§1)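 Cells kept as semi-confluent monolayers in DMEM with 10% FBS, 50 U/ml penicillin and […], at 37 °C under 5% CO₂. Seeded at 2 × 10⁴ cells per well in 24-well plates. Compounds were made up as 10 mg/ml DMSO stocks, diluted into medium to a final 1 or 10 μg/ml, and left on the cells for 72 h.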
(In general: In flow cytometry, cells or beads pass a laser one at a time.)

Data set [2] deals with LN-229. The data set can be described thus: Cytotoxicity against human LN229 cells assessed as cell viability at 10 ug/ml incubated for 72 hrs by Guava ViaCount reagent based flow cytometry. The class given is functional. The settings on record: LN-229, 72 h, read-out: Activity. The method in brief:
as §1

The nature of data set [3]: Solubility in organic solvents. In kind it is physicochemical.
A short description of data set [4]: Solubility in water. In kind it is physicochemical. The following applies: buffer.

On to `CN1C(=O)C(=CNc2ccc3ccccc3c2)C(=O)N(C)C1=O`, for which the viability at 1 µg/mL in data set [1] was 90.5%. Further, the viability at 10 µg/mL in data set [2] is 86.6%.

As to `O=C1NC(=S)NC(=O)C1=CNc1ccc2ccccc2c1`, the viability at 1 µg/mL in data set [1] was found to be 96.5%. Further, the viability at 10 µg/mL in data set [2] was 94.4%.

In the case of `O=C1NC(=O)N(c2ccc([N+](=O)[O-])cc2)C(=O)/C1=C/Nc1cccc2c1C(=O)c1ccccc1C2=O`, the viability at 1 µg/mL in data set [1] was determined as 75.8%. Further, the viability at 10 µg/mL in data set [2] was 10.4%.

For `CN1C(=O)C(=CNc2ccccc2)C(=O)N(C)C1=O`, the solubility result in data set [3] and in data set [4] was “Insoluble” each time. The viability at 1 µg/mL in data set [1] came to 95%. In addition, the viability at 10 µg/mL in data set [2] amounted to 96.1%.

On to `CN1C(=O)NC(=O)/C(=C\Nc2cccc3c2C(=O)c2ccccc2C3=O)C1=O`, for which the viability at 1 µg/mL in data set [1] amounted to 84.8%. In data set [2], the viability at 10 µg/mL stood at 35.3%.

As to `CN1C(=O)/C(=C/Nc2cccc3ccccc23)C(=O)NC1=S`, the viability at 1 µg/mL in data set [1] is 90%. The viability at 10 µg/mL in data set [2] stood at 78.3%.

For `O=C1NC(=O)C(=CNc2cccc3c2C(=O)c2ccccc2C3=O)C(=O)N1`, the viability at 1 µg/mL in data set [1] is 31.9%. Further, the viability at 10 µg/mL in data set [2] is 22.1%.

In the case of `CN1C(=O)C(=CNc2cccc3ccccc23)C(=O)N(C)C1=O`, in data set [1], the viability at 1 µg/mL was 94.5%. In addition, the viability at 10 µg/mL in data set [2] came out at 95.4%.

As to `O=C1NC(=O)C(=CNc2ccc3ccccc3c2)C(=O)N1`, the viability at 1 µg/mL in data set [1] worked out at 92.4%. Besides, the viability at 10 µg/mL in data set [2] was 82.4%.

`CN1C(=O)C(=CNc2ccc(-c3ccccc3)cc2)C(=O)N(C)C1=O`: the viability at 1 µg/mL in data set [1] came to 94.8%. In addition, the viability at 10 µg/mL in data set [2] was 94.6%.

As for `O=C1NC(=S)NC(=O)C1=CNc1cccc2c1C(=O)c1ccccc1C2=O`, the viability at 1 µg/mL in data set [1] amounted to 65%. Moreover, the viability at 10 µg/mL in data set [2] was determined as 48.6%.

On to `CN1C(=O)NC(=O)/C(=C/Nc2ccccc2)C1=O`, for which the solubility entry in data set [3] and in data set [4] was “Insoluble” each time. Further, in data set [1], the viability at 1 µg/mL was determined as 94.9%. In addition, the viability at 10 µg/mL in data set [2] came out at 95%.

Consider `CN1C(=O)NC(=O)/C(=C\Nc2ccc3c(c2)C(=O)c2ccccc2C3=O)C1=O`, for which the viability at 1 µg/mL in data set [1] turned out to be 89.7%. In data set [2], the viability at 10 µg/mL was 28.9%.

With `O=C1NC(=O)C(=CNc2ccccc2)C(=O)N1`, the solubility result in data set [3] and in data set [4] was “Insoluble” each time. Also, in data set [1], the viability at 1 µg/mL was 96.2%. For the same compound, the viability at 10 µg/mL in data set [2] was determined as 96.1%.

In the case of `O=C1NC(=S)NC(=O)C1=CNc1ccccc1`, the solubility entry in data set [3] and in data set [4] was “Insoluble” throughout. In data set [1], the viability at 1 µg/mL was determined as 96.5%. In addition, the viability at 10 µg/mL in data set [2] amounted to 95.3%.

For `CN1C(=O)/C(=C/Nc2cccc3c2C(=O)c2ccccc2C3=O)C(=O)NC1=S`, the solubility result in data set [3] and in data set [4] was “Insoluble” in each case.

In the case of `CN1C(=O)/C(=C/Nc2ccc(-c3ccccc3)cc2)C(=O)NC1=S`, in data set [1], the viability at 1 µg/mL was 97%. In addition, the viability at 10 µg/mL in data set [2] is 89.6%.

Regarding `CN1C(=O)NC(=O)/C(=C\Nc2ccc3ccccc3c2)C1=O`, the viability at 1 µg/mL in data set [1] stood at 90%. Also, the viability at 10 µg/mL in data set [2] was found to be 56%.

For `CN1C(=O)C(=CNc2ccc3cc4ccccc4cc3c2)C(=O)N(C)C1=O`, the viability at 1 µg/mL in data set [1] turned out to be 88.1%. Besides, in data set [2], the viability at 10 µg/mL was determined as 60.8%.

Turning to `CN1C(=O)NC(=O)/C(=C\Nc2ccc(-c3ccccc3)cc2)C1=O`, the viability at 1 µg/mL in data set [1] worked out at 96.9%. Besides, the viability at 10 µg/mL in data set [2] was found to be 93.5%.

Turning to `O=C1NC(=O)C(=CNc2ccc(-c3ccccc3)cc2)C(=O)N1`, in data set [1], the viability at 1 µg/mL amounted to 92.6%. The viability at 10 µg/mL in data set [2] is 85.5%.

On to `O=C1NC(=S)NC(=O)C1=CNc1ccc(-c2ccccc2)cc1`, for which the viability at 1 µg/mL in data set [1] worked out at 95.3%. Moreover, the viability at 10 µg/mL in data set [2] is 13.8%.

Regarding `O=C1NC(=O)C(=CNc2ccc3c(c2)C(=O)c2ccccc2C3=O)C(=O)N1`, the viability at 1 µg/mL in data set [1] stood at 82.9%. Besides, in data set [2], the viability at 10 µg/mL was 17.2%.

Take `O=C1NC(=O)N(c2ccccc2)C(=O)/C1=C/Nc1cccc2c1C(=O)c1ccccc1C2=O`: the viability at 1 µg/mL in data set [1] stood at 66.3%. Further, the viability at 10 µg/mL in data set [2] is 29.2%.

With `CN1C(=O)/C(=C/Nc2ccc3ccccc3c2)C(=O)NC1=S`, the viability at 1 µg/mL in data set [1] is 94.6%. The viability at 10 µg/mL in data set [2] stood at 84.5%.

For `CN1C(=O)NC(=O)/C(=C\Nc2ccc3cc4ccccc4cc3c2)C1=O`, in data set [1], the viability at 1 µg/mL was 60.3%. Moreover, the viability at 10 µg/mL in data set [2] is 9.4%.

As to `O=C1NC(=S)NC(=O)C1=CNc1ccc2cc3ccccc3cc2c1`, the viability at 1 µg/mL in data set [1] worked out at 83.3%. Also, the viability at 10 µg/mL in data set [2] stood at 11%.

Take `O=C1NC(=O)C(=CNc2cccc3ccccc23)C(=O)N1`: in data set [1], the viability at 1 µg/mL was 93.2%. In addition, the viability at 10 µg/mL in data set [2] came to 95.1%.

As for `CN1C(=O)NC(=O)/C(=C\Nc2cccc3ccccc23)C1=O`, in data set [1], the viability at 1 µg/mL is 89%. Moreover, the viability at 10 µg/mL in data set [2] was found to be 94.5%.

Take `CN1C(=O)C(=CNc2ccc3c(c2)C(=O)c2ccccc2C3=O)C(=O)N(C)C1=O`: the viability at 1 µg/mL in data set [1] worked out at 92.4%. In addition, in data set [2], the viability at 10 µg/mL was 68.3%.

As to `CN1C(=O)/C(=C/Nc2ccc3cc4ccccc4cc3c2)C(=O)NC1=S`, in data set [1], the viability at 1 µg/mL turned out to be 75%. Moreover, in data set [2], the viability at 10 µg/mL was found to be 3.7%.

Regarding `CN1C(=O)/C(=C\Nc2ccccc2)C(=O)NC1=S`, the solubility entry in data set [3] and in data set [4] was “Insoluble” each time. In addition, the viability at 1 µg/mL in data set [1] is 94.3%. Also, in data set [2], the viability at 10 µg/mL worked out at 94.3%.

With `CN1C(=O)/C(=C/Nc2ccc3c(c2)C(=O)c2ccccc2C3=O)C(=O)NC1=S`, the viability at 1 µg/mL in data set [1] came out at 80.8%. In data set [2], the viability at 10 µg/mL amounted to 17.2%.

For `O=C1NC(=S)NC(=O)C1=CNc1ccc2c(c1)C(=O)c1ccccc1C2=O`, the viability at 1 µg/mL in data set [1] turned out to be 87.4%. Also, the viability at 10 µg/mL in data set [2] amounted to 12.3%.

Consider `CN1C(=O)C(=CNc2cccc3c2C(=O)c2ccccc2C3=O)C(=O)N(C)C1=O`, for which the viability at 1 µg/mL in data set [1] was 94.7%. Also, the viability at 10 µg/mL in data set [2] amounted to 86.3%.

As for `O=C1NC(=O)N(c2ccccc2)C(=O)/C1=C/Nc1ccc2c(c1)C(=O)c1ccccc1C2=O`, in data set [1], the viability at 1 µg/mL is 87.6%. Moreover, the viability at 10 µg/mL in data set [2] turned out to be 76.5%.

As for `O=C1NC(=O)N(c2ccc([N+](=O)[O-])cc2)C(=O)/C1=C/Nc1ccc2c(c1)C(=O)c1ccccc1C2=O`, the viability at 1 µg/mL in data set [1] was 88.2%. Also, in data set [2], the viability at 10 µg/mL came to 61.8%.

The record behind these values is ChEMBL document CHEMBL4043206, “Anticancer potential of aminomethylidene-diazinanes I. Synthesis of arylaminomethylidene of diazinetriones and its cytotoxic effects tested in glioblastoma cells” (Bioorg Med Chem, 2017).
